Screening data (PubChem BioAssay)
Compounds with a hit are over-represented: about 1.7% of the library has one in this group of screens.
CaV13 FRET inh: Disruptors of the CACNA1D IQ motif to Ca2+-dependent inactivation inhibitor domain association, primary screening, Förster resonance energy transfer in intact living …; HEK cells, CFP/YFP FRET ICDI-IQ, plate reader, 10 min; percent FRET-ratio fall versus neutral wells; inhibition, % at 12.3 µM; 340,000 compounds, 0.098% hits;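 active = mean replicate inhibition of at least 30% and at least 1% of replicates passing that level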;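 note: 0% = median of the neutral control wells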
Vif inh: inhibitors of HIV Vif; HEK293T cells, Vif self-association by quenched fluorescence, imaging, 24 h; inhibition, % at 7.49 µM; 340,000 compounds, 0.35% hits; in the data active = inhibition above about 50%, passing the limit was not always enough
NTR1 ag: NTR1 (human) agonism; NTR1-U2OS beta-arrestin-GFP spot imaging, agonist mode; activation, % at 20 µM; 330,000 compounds, 0.17% hits; AID 493036;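 active = activation at or above 40% of the spot to cytoplasm intensity ratio, with at least 20 cells analyzed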;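 note: 0% = DMSO without peptide and 100% = 100 nM NTR1 peptide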
Target sequence (P30989 whole entry, looked up): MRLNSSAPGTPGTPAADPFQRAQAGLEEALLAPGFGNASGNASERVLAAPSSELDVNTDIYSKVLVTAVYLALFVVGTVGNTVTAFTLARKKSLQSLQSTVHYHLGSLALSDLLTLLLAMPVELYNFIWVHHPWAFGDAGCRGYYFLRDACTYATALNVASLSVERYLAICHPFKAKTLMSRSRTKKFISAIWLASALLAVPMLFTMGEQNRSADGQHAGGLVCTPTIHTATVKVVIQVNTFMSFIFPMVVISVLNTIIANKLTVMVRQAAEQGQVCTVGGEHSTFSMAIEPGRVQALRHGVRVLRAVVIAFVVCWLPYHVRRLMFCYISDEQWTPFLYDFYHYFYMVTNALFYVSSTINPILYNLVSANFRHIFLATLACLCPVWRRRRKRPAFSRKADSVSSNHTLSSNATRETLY
V-ATPase pH: regulators of yeast V-ATPase proton transport; S. cerevisiae, pHLuorin cytosolic pH fluorescence; 350,000 compounds, 0.37% hits; response, % at 10 µM; in the data active = response mostly above about 7.3%, no sharp cut-off; inactive = mostly below about 5.4%; note: actives read high
SR-BI uptake up: enhances SR-BI lipid uptake from DiI-HDL; CHO ldlA[mSR-BI] cells, DiI-HDL uptake fluorescence, 3 h; 100 = double the neutral-control signal; activation, % at 12.5 µM; 320,000 compounds, 0.096% hits; AID 504775;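 active = mean replicate activation of at least 60% and every replicate at or above 60%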;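 note: 0% = median plate neutral-control signal and 100% = twice that signal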
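System: LDL receptor-deficient CHO ldlA cells overexpressing murine SR-BI | Timing: 3 h uptake period with compound, 37 °C | Medium: HEPES-buffered (25 mM, pH 7.4) F12 plus 0.5% BSA | Dosing: Single-point compound dose | Signal: Bottom-read fluorescence, 550/595 nm | Read-out: Retained DiI signal reflecting DiI-HDL uptake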
SR-BI HDL uptake: blocks mouse SR-BI lipid uptake from DiI-HDL; ldlA[mSR-BI] CHO cells, DiI-HDL uptake fluorescence, 3 h; inhibition, % at 12.5 µM; Q61009; 320,000 compounds, 0.96% hits; AID 488896;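 active = mean replicate inhibition of at least 70% and a set share of replicates each scoring 70 or more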;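 note: 0% = median of neutral control wells and 100% = median of positive control wells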
An asterisk follows results filed as active; . = not tested or not shown.

SMILES | CaV13 FRET inh | Vif inh | NTR1 ag | V-ATPase pH | SR-BI uptake up | SR-BI HDL uptake
CC1CCCN(C2(O)C(=O)Nc3ccc([N+](=O)[O-])cc32)C1 (stereo not given) | -2.9 | -12.3 | -0.3 | 0.4 | -15.6 | 15.6
CCC(C)C(=O)N1CCc2cc(-c3csc(N)n3)ccc21 (stereo not given) | 0.7 | -6.7 | 3.1 | -2.1 | -54.2 | 54.2
CCN(CC)C(=O)c1csc(Nc2ccc(C)cc2)n1 | -3.8 | -17.5 | -0.8 | 0.6 | -18.8 | 18.8
O=C(O)C(CCC(C(=O)O)c1ccccc1)c1ccccc1 (stereo not given) | -6.3 | -7.6 | . | -1.4 | -18.3 | 18.3
COc1cc(/C=N/NC(=O)CCC(=O)NC2CCCCC2)ccc1C | -4.2 | 50.9* | 1.2 | -0.3 | 15.7 | -15.7
COc1ccc(-c2cccc(C(=O)Nc3ccccc3C)c2)cc1 | -1.6 | 6.2 | 3.6 | 0.0 | 41.8 | -41.8
COc1cc(Cl)c(C)cc1NC(=O)CN1CCN(C(=O)C2CC2)CC1 | . | 19.2 | 2.0 | -2.4 | -24.3 | 24.3
CCOC(=O)c1nc(NNC(=O)c2ccc([N+](=O)[O-])cc2)sc1C | -1.5 | -18.9 | 0.0 | -0.5 | -90.5 | 90.5*
COC(=O)c1cc(C)ccc1OCc1ccc([N+](=O)[O-])cc1 | -5.7 | 81.7* | 1.5 | -2.8 | -26.9 | 26.9
CSc1n[nH]c(NC2=CC(=O)CCC2)n1 | -3.6 | 59.3* | 0.0 | -3.0 | 9.5 | -9.5
COc1ccc(/C=C2\Sc3ccc(C(=O)NC4CC4)cc3N(C)C2=O)cc1OC | -7.2 | -8.5 | 2.7 | -0.5 | -75.6 | 75.6*
O=C(O)C1CCC(CNS(=O)(=O)c2ccccc2)CC1 (stereo not given) | -17.1 | 38.5 | -1.3 | 2.2 | -1.7 | 1.7
Cc1ccc2c(COC(=O)c3ccccc3OC(F)F)cc(=O)oc2c1 | -2.4 | 52.4* | 4.5 | 1.2 | . | .
O=C(N/N=C1\CC2CC=CC12)c1ccc(Br)cc1 (stereo not given) | -0.4 | -1.1 | 0.4 | 7.6 | 15.2 | -15.2
O=C(Nc1ccc(-n2nncc2-c2ccco2)cc1)c1cc2ccccc2oc1=O | . | 11.4 | 7.8 | 1.8 | -20.5 | 20.5
COc1cccc(-c2noc(CCCC(=O)Nc3ccc(C(N)=O)cc3)n2)c1 | -5.1 | 9.9 | 2.2 | 17.3* | . | .
COc1ccc(C2=C(c3ccccc3)OC(OC)c3cc(F)ccc32)cn1 (stereo not given) | -5.1 | . | . | . | . | .
COc1cc(/C=N/NC(=O)c2cccnc2)ccc1OCC(=O)Nc1c(C)cc(C)cc1C | -5.8 | -6.5 | -0.7 | -0.5 | -71.0 | 71.0*
O=C(N/N=C/c1ccc([N+](=O)[O-])o1)c1cn(-c2ccccc2)nc1-c1ccccc1 | 10.6 | -2.2 | 12.5 | -0.3 | -83.7 | 83.7*
O=S(=O)(NCCN1CCCC1)c1ccc(Br)cc1 | -2.9 | 0.9 | 1.0 | 2.4 | 62.0* | -62.0
CC1(C(=O)NCc2ccccc2Br)CCN1C(=O)C1(c2ccc(Cl)cc2)CC1 (stereo not given) | -10.5 | -9.1 | . | . | . | .
CCc1ccccc1NC(=O)CCS(=O)(=O)c1ccc2c(c1)CCCN2C(C)=O | -14.5 | -4.2 | -1.0 | 6.3 | 1.6 | -1.6
COc1ccc(C(=O)NCc2oc(-c3ccccc3)cc2C(=O)O)cc1 | . | 61.0* | 1.0 | 0.2 | 20.2 | -20.2
NC(=S)N/N=C/c1ccc(-c2ccc([N+](=O)[O-])cc2)o1 | -213.0 | 6.8 | 1.7 | -3.1 | -71.2 | 71.2*
COc1ccc(-c2noc(N3CCCC(C(=O)Nc4ccc(C(C)=O)cc4)C3)n2)cc1 (stereo not given) | -7.2 | -2.6 | 0.8 | 1.7 | -19.3 | 19.3
SMILES | CaV13 FRET inh | Vif inh | NTR1 ag | V-ATPase pH | SR-BI uptake up | SR-BI HDL uptake
COC(=O)c1cccc(-n2nnnc2SCC(=O)Nc2nc3c(s2)CCCC3)c1 | . | 19.1 | 3.4 | 24.3* | 4.3 | -4.3
CC(Oc1cccc2cccnc12)C(=O)N/N=C/c1ccccc1 (stereo not given) | -1.2 | 1.3 | -1.8 | 1.1 | -4.7 | 4.7
CCOc1cc(N2CCOCC2)c(OCC)cc1NC(=O)c1ccccc1C | 5.8 | -8.1 | 0.9 | 2.2 | -43.7 | 43.7
O=C(Nc1cc2c3c(c1)CC(=O)N3CCC2)c1ccc(Cl)cc1 | -6.8 | 4.0 | 1.1 | 1.7 | -78.7 | 78.7*
COc1cc2c(cc1NC(=O)/C=C/c1ccccc1)oc1ccccc12 | -7.8 | 4.0 | 2.2 | -0.3 | -79.9 | 79.9*
COCCCNC(=O)Cn1c(=O)oc2cc(S(=O)(=O)N3CC(C)CC(C)C3)ccc21 (stereo not given) | -3.7 | -14.1 | -0.5 | 20.4* | 14.2 | -14.2
Cc1nnc(SCC(=O)Nc2ccc([N+](=O)[O-])cc2)n1CC1CCCO1 (stereo not given) | -2.7 | -1.4 | -0.6 | 0.0 | 3.0 | -3.0
Cc1cc(OCC(=O)NCCCn2ccnc2)c2c(C)cc(=O)oc2c1 | -12.7 | 4.5 | 0.5 | -4.3 | 5.4 | -5.4
C[C@H]1C(C(=O)N(C)C2CCCCC2)=Cc2c(n(-c3ccc(F)cc3)c(=O)n2CCCOc2ccccc2)C=C1c1ccccc1 | -10.1 | . | . | . | . | .
CCCCCc1ccc(-c2cn(CN3C(=O)c4ccccc4C3=O)nn2)cc1 | -4.8 | 65.4* | 0.4 | -0.3 | 37.3 | -37.3
CCOc1nc(N2CCCCC2)nc(-n2cc(-c3ccccc3)nn2)n1 | . | 55.3* | 5.1 | 0.9 | 10.0 | -10.0
COCc1cc(C)nc(SCC(=O)Oc2ccccc2)c1C#N | -1.8 | 0.6 | 0.7 | -0.1 | 9.0 | -9.0
CNc1nc(-c2ccccc2)nnc1C(F)(F)F | -5.7 | -7.6 | -0.9 | 0.7 | 15.3 | -15.3
Cc1ccc(C)c(OCCC(=O)OCC(=O)N2CCN(S(=O)(=O)c3ccc(Cl)cc3)CC2)c1 | -14.3 | -3.9 | 3.6 | -1.2 | 32.6 | -32.6
Cc1cc(C)c(C#N)c(SCc2ccccc2F)n1 | -2.7 | 2.1 | 6.7 | 14.1* | -11.7 | 11.7
CC(C)c1[nH]nc2c1C(c1cccc(C(F)(F)F)c1)NC2=O (stereo not given) | -4.9 | . | . | . | . | .
O=C(COc1ccc(C(=O)c2ccccc2)cc1)NC1CCCCC1 | -4.6 | 13.4 | 2.1 | 0.3 | 69.3* | -69.3
O=C(NN=Cc1c(O)ccc2ccccc12)c1ccc2c(c1)OCO2 | -17.5 | -19.8 | 4.8 | -3.3 | -123.9 | 123.9*
CCCCCN=C(N)N/N=C/c1c[nH]c2ccc(OC)cc12 | -2.5 | 81.1* | 11.3 | -1.5 | -25.8 | 25.8
